# Data as given in ChEMBL document CHEMBL5346929, “Designed switch from covalent to non-covalent inhibitors of carboxylesterase Notum activity” (Eur J Med Chem, 2023).
# Columns and labels:
# [1] = system: liver microsomes (Mus musculus); assay: Metabolic stability in mouse liver microsome assessed as intrinsic clearance measured upto 60 mins by LC-MS/MS analysis; details: read-out: CLH
# [2] = biological target: T1, Palmitoleoyl-protein carboxylesterase NOTUM (Homo sapiens, UniProt Q6P988); assay: Inhibition of human recombinant Notum (81 to T451 residues) expressed in HEK293S cells using OPTS as substrate at 10 uM incubated for 40 mins by microplate reader analysis relative to control
# T1 sequence (Q6P988 whole entry): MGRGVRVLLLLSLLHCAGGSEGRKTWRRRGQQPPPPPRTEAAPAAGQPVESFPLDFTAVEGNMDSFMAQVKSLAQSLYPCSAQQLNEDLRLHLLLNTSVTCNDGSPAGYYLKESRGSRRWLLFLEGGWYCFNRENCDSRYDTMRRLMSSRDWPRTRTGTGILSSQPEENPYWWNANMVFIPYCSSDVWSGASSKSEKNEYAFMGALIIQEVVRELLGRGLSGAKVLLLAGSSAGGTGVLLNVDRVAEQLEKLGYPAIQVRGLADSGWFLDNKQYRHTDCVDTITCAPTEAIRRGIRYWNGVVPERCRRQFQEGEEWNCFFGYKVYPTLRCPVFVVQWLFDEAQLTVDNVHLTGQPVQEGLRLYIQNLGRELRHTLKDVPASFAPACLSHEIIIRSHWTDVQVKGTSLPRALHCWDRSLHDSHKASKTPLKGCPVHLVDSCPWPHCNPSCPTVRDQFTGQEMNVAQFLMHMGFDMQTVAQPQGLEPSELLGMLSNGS
# Outline: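 Biochemical assay with the Notum 81–451 C330S construct and the synthetic fluorescent substrate OPTS.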
# [3] = biological target: T1, Palmitoleoyl-protein carboxylesterase NOTUM; assay: Inhibition of human recombinant Notum (81 to T451 residues) expressed in HEK293S cells using OPTS as substrate incubated for 40 mins by microplate reader analysis
Structure (SMILES),microsomal CLint [1],inhibition at 10 µM [2],IC50 [3]
O=C1CCC2Cc3ccccc3N12 (racemic),74 µL/min/mg,,
CC(=O)N1CCC(c2ccccc2)C1 (stereo unspecified),,< 20%,Not Active
CC(=O)N1CCS(=O)(=O)c2ccccc21,,20%,
CC(=O)N(C)c1ccccc1C,,20%,
O=C1CCCN1c1ccccc1,,20%,
CCN1CCc2c(Cl)cccc21,,20%,
CC(=O)n1cnc2ccccc21,,< 20%,Not Active
CC(=O)n1ncc2ccccc21,,20%,
CC(=O)N1CCc2cc(C#N)ccc21,,20%,
